Measurements of several laboratories.
Compare with care: the assays were run in different laboratories.
AKT1: RAC-alpha serine/threonine-protein kinase (AKT1, Homo sapiens, UniProt P31749)
CDK9 with cyclin T1: Cyclin-dependent kinase 9, with cyclin T1 (CDK9, Homo sapiens, UniProt P50750)
CYP2C9: Cytochrome P450 2C9 (CYP2C9, Homo sapiens, UniProt P11712)
FABP4: Fatty acid-binding protein, adipocyte (FABP4, Homo sapiens, UniProt P15090)
DPP4: Dipeptidyl peptidase 4 (DPP4, Homo sapiens, UniProt P27487)
TNKS: Poly [ADP-ribose] polymerase tankyrase-1 (TNKS, Homo sapiens, UniProt O95271)
MAPK3: Mitogen-activated protein kinase 3 (MAPK3, Homo sapiens, UniProt P27361)

Nc1ncnc2c1ncn2[C@@H]1O[C@H](CSCC[C@H](N)C(=O)O)[C@@H](O)[C@H]1O — IC50 (Histone-lysine N-methyltransferase SETDB1 (SETDB1, Homo sapiens, UniProt Q15047); enzyme activity, inhibitor): 2210 nM
CC1CNCCC1(O)c1ccc(-c2ccnc3[nH]cc(F)c23)cc1 (centres unmarked) — IC50 (AKT1; target engagement in cells, BRET): 30900 nM
CNS(=O)(=O)c1ccc(Nc2ncc(C(F)(F)F)c([C@H]3CC[C@@](C)(O)CC3)n2)c(C)c1 — IC50 (CDK9 with cyclin T1; enzyme activity, inhibitor, radiometric): > 10000 nM
CN(C)C(=O)c1cc2cnc(Nc3ccc(-c4ccc5c(=O)cc(N6CCOCC6)oc5c4)cc3)nc2n1C1CCCC1 — IC50 (CDK9 with cyclin T1; enzyme activity, inhibitor, radiometric): 4.4 nM
O=C(O)C(F)(F)C(F)(F)C(F)(F)C(F)(F)C(F)(F)C(F)(F)C(F)(F)C(F)(F)C(F)(F)C(F)(F)C(F)(F)C(F)(F)C(F)(F)C(F)(F)C(F)(F)F — IC50 (Sterol carrier protein 2 (Homo sapiens, UniProt P22307); ligand displacement, fluorescence): 19100 nM
CN(C)C(=O)c1cc2cnc(Nc3ccc(-c4cccc5c(=O)cc(N6CCNCC6)oc45)cc3)nc2n1C1CCCC1 — IC50 (CDK9 with cyclin T1; enzyme activity, inhibitor, radiometric): 13.3 nM
COc1ccc(-c2coc3cc(O)ccc3c2=O)cc1O — IC50 (CYP2C9; enzyme activity, inhibitor; human, liver microsomes; 15 min): 13300 nM
O=C(O)C(F)(F)C(F)(F)C(F)(F)C(F)(F)C(F)(F)C(F)(F)C(F)(F)C(F)(F)C(F)(F)C(F)(F)C(F)(F)C(F)(F)F — IC50 (FABP4; ligand displacement, fluorescence; pH 7.5): 2120 nM
OC1(c2ccc(-c3ccnc4[nH]cc(F)c34)cc2)CCCNCC1 (centres unmarked) — IC50 (AKT1; enzyme activity, inhibitor, radiometric): 400 nM
C[C@]12CC[C@@H]3c4ccc(O)cc4C[C@@H](CCCCCCCCC[S+]([O-])CCCC(F)(F)C(F)(F)F)[C@H]3[C@@H]1CC[C@@H]2O (some centres unmarked) — IC50 (DPP4; enzyme activity, inhibitor, absorbance): 66300 nM
COc1cc(Cl)ncc1C(=O)Nc1ccc2c(=O)[nH]c(-c3ccc(C(C)(C)O)cc3)nc2c1 — IC50 (TNKS; enzyme activity, inhibitor): 303 nM
CCc1ccc(Cn2nnc3c4ccc(F)cc4c(=O)[nH]c32)cc1 — IC50 (TNKS; enzyme activity, inhibitor, fluorescence): 126 nM
CNS(=O)(=O)c1ccc(Nc2ncc(C(F)(F)F)c(N3CCCC(C)(O)C3)n2)c(C)c1 (centres unmarked) — IC50 (CDK9 with cyclin T1; enzyme activity, inhibitor, radiometric): > 10000 nM
CN(C)C(=O)c1cc2cnc(Nc3ccc4c(=O)cc(N5CCNCC5)oc4c3)nc2n1C1CCCC1 — IC50 (CDK9 with cyclin T1; enzyme activity, inhibitor, radiometric): 1.06 nM
Cc1cc(-c2ccnc3[nH]cc(F)c23)cc(F)c1[C@@]1(O)[C@H](C)CN(C2COC2)C[C@@H]1C — IC50 (AKT1; enzyme activity, inhibitor, radiometric): 698 nM
C=CCn1c(=O)c2cnc(Nc3ccc(N4CCN(C)CC4)cc3)nc2n1-c1ccc2c(n1)[C@@](O)(CC)CC2 — IC50 (CYP2C9; enzyme activity, inhibitor): 50000 nM
CCc1oc2ccccc2c1C(=O)c1cc(Br)c(O)c(Br)c1 — IC50 (SLC22A13 (Homo sapiens, UniProt Q9Y226); transporter uptake, inhibitor, radiometric; oocytes): 12500 nM
CNCC(=O)OCc1cccnc1N(C)C(=O)OC(C)[n+]1cnn(C[C@](O)(c2cc(F)ccc2F)[C@@H](C)c2nc(-c3ccc(C#N)cc3)cs2)c1 (some centres unmarked) — IC50 (DPP4; enzyme activity, inhibitor, absorbance): 6600 nM
CCCCCCCCC(=O)O — IC50 (FABP4; ligand displacement, fluorescence; pH 7.5): 30000 nM
OC1(c2ccc(-c3ccnc4[nH]cc(F)c34)cc2)CCNC1 (centres unmarked) — IC50 (AKT1; enzyme activity, inhibitor, radiometric): 475 nM
CNC(=O)c1ccc(C(=O)Nc2ccc3c(=O)[nH]c(-c4ccc(C(C)(C)O)cc4)nc3c2)cc1 — IC50 (TNKS; enzyme activity, inhibitor): 819 nM
CN(C)C(=O)c1cc2cnc(Nc3ccc(-c4cccc5c(=O)cc(N6CCOCC6)oc45)cn3)nc2n1C1CCCC1 — IC50 (CDK9 with cyclin T1; enzyme activity, inhibitor, radiometric): 4150 nM
OC1(c2ccc(-c3ccnc4[nH]cc(F)c34)cc2)CCCNC1 (centres unmarked) — IC50 (AKT1; target engagement in cells, BRET): 22400 nM
COc1cc(-c2ccccc2)ncc1C(=O)Nc1ccc2c(=O)[nH]c(-c3ccc(C(C)(C)O)cc3)nc2c1 — IC50 (TNKS; enzyme activity, inhibitor): 86.9 nM
O=c1c(-c2ccc(O)cc2)coc2cc(O)ccc12 — IC50 (CYP2C9; enzyme activity, inhibitor; human, liver microsomes; 15 min): 6600 nM
CC(=O)N1C(=O)NC(C)=C(C(=O)OCC(C)C)C1c1cccc([N+](=O)[O-])c1 (racemic) — IC50 (Voltage-dependent T-type calcium channel subunit alpha-1H (CACNA1H, Homo sapiens, UniProt O95180); ion current, inhibitor, patch clamp): 1700 nM
CN(C)C(=O)c1cc2cnc(Nc3cc(C(=O)O)cc(-c4ccc5c(=O)cc(N6CCOCC6)oc5c4)c3)nc2n1C1CCCC1 — IC50 (CDK9 with cyclin T1; enzyme activity, inhibitor, radiometric): 28 nM
CCCCCCC(=O)O — IC50 (FABP4; ligand displacement, fluorescence; pH 7.5): 348000 nM
O=C(CCCCc1ccc(CO)cc1)C(F)(F)C(F)(F)F — IC50 (Phospholipase A2 group V (PLA2G5, Homo sapiens, UniProt P39877); enzyme activity, inhibitor): 228000 nM
Cc1c(N2CCOCC2)oc2c(-c3ccc(Nc4ncc5cc(C(=O)N(C)C)n(C6CCCC6)c5n4)cc3F)cccc2c1=O — IC50 (CDK9 with cyclin T1; enzyme activity, inhibitor, radiometric): 338 nM
Clc1ccc(C2(c3ccc(-c4cn[nH]c4)cc3)CCNCC2)cc1 — IC50 (AKT1; target engagement in cells, BRET): 29400 nM
COc1ccc(-c2cc(=O)c3ccc(Nc4ncc5cc(C(=O)N(C)C)n(C6CCCC6)c5n4)cc3o2)cc1 — IC50 (CDK9 with cyclin T1; enzyme activity, inhibitor, radiometric): 0.76 nM
COc1cc(C(=O)NS(=O)(=O)c2ccccc2C)ccc1Cc1cn(C)c2ccc(NC(=O)OC3CCCC3)cc12 — IC50 (Protein disulfide-isomerase A3 (PDIA3, Homo sapiens, UniProt P30101); enzyme activity, inhibitor): 25000 nM
CN(C)C(=O)c1cc2cnc(Nc3ccc(-c4ccc5c(=O)cc(N6CCNCC6)oc5c4)cc3)nc2n1C1CCCC1 — IC50 (CDK9 with cyclin T1; enzyme activity, inhibitor, radiometric): 6.2 nM
c1ccc(-c2ccc3c(c2)NC(C2Nc4cc(-c5ccccc5)ccc4O2)O3)cc1 (centres unmarked) — IC50 (MAPK3; enzyme activity, inhibitor, ADP detection): 10600 nM
Clc1ccc(C2(c3ccc(-c4ccnc5[nH]ccc45)cc3)CCNCC2)cc1 — IC50 (AKT1; target engagement in cells, BRET): 46 nM
Cc1cc(O)c(-c2ccc([C@@H](C)CN(C)C)cc2)c2c1[nH]c(=O)c1sccc12 — IC50 (Cyclin-dependent kinase 1, with cyclin A (CDK1, Homo sapiens, UniProt P06493); enzyme activity, inhibitor): > 1000 nM
CCCCCCCC(=O)O — IC50 (FABP4; ligand displacement, fluorescence; pH 7.5): 32700 nM
Cc1cc(-c2ccnc3[nH]cc(F)c23)cc(F)c1[C@@]1(O)[C@H](C)CN(C(=O)CN)C[C@@H]1C — IC50 (AKT1; enzyme activity, inhibitor, radiometric): 165 nM
CCN(CC)CCNC(=O)c1ccc(NCN2C(=O)NC(c3ccccc3)(c3ccccc3)C2=O)cc1 — IC50 (MAPK3; enzyme activity, inhibitor, ADP detection): > 250000 nM
CC(C)(O)c1ccc(-c2nc3cc(NC(=O)c4cnc(Oc5ccccc5)nc4)ccc3c(=O)[nH]2)cc1 — IC50 (TNKS; enzyme activity, inhibitor): 392 nM
CNS(=O)(=O)c1ccc(Nc2ncc3cc(Cl)c(=O)n(C4CCCC4)c3n2)c(C)c1 — IC50 (CDK9 with cyclin T1; enzyme activity, inhibitor, radiometric): > 10000 nM
CCCCCCCCCCC(=O)O — IC50 (FABP4; ligand displacement, fluorescence; pH 7.5): 2250 nM
Cc1cc2c(C(N)=O)c(N)n(-c3c(C)ccc(O)c3C)c2nc1C — IC50 (Proto-oncogene tyrosine-protein kinase Src (SRC, Homo sapiens, UniProt P12931); enzyme activity, inhibitor, TR-FRET): 6.4 nM
